Test results from ChEMBL document CHEMBL4049410, “Novel benzimidazolyl tetrahydroprotoberberines: Design, synthesis, antimicrobial evaluation and multi-targeting exploration” (2017).
In brackets after ≈: the same amount, converted by molar mass.

Experiments:
Proteus vulgaris = test: Antibacterial activity against Bacillus proteus ATCC 13315 after 24 hrs by two-fold serial dilution assay; assay type: functional; conditions: Proteus vulgaris, ATCC 13315, 24 h; read-out: MIC
Summary of the method: (§1)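 Twofold serial broth dilution following NCCLS guidance, with Chloromycin, Norfloxacin and Fluconazole as positive controls. MIC in μM is the lowest concentration giving complete inhibition of visible bacterial or fungal growth.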

Shigella dysenteriae = test: Antibacterial activity against Shigella dysenteriae after 24 hrs by two-fold serial dilution assay; assay type: functional; conditions: Shigella dysenteriae, 24 h; read-out: MIC
Staphylococcus aureus [1] = test: Antibacterial activity against methicillin-resistant Staphylococcus aureus N315 after 24 hrs by two-fold serial dilution assay; assay type: functional; conditions: Staphylococcus aureus, N315, 24 h; read-out: MIC
Cyberlindnera jadinii = test: Antifungal activity against Candida utilis after 24 hrs by two-fold serial dilution assay; assay type: functional; conditions: Williopsis jadinii, 24 h; read-out: MIC; summary of the method: as §1
Pseudomonas aeruginosa = test: Antibacterial activity against Pseudomonas aeruginosa after 24 hrs by two-fold serial dilution assay; assay type: functional; conditions: Pseudomonas aeruginosa, 24 h; read-out: MIC; summary of the method: as §1
Bacillus subtilis = test: Antibacterial activity against Bacillus subtilis after 24 hrs by two-fold serial dilution assay; assay type: functional; conditions: Bacillus subtilis, 24 h; read-out: MIC; summary of the method: as §1
Escherichia coli [2] = test: Antibacterial activity against Escherichia coli JM109 after 24 hrs by two-fold serial dilution assay; assay type: functional; conditions: Escherichia coli, JM109, 24 h; read-out: MIC; summary of the method: as §1
Aspergillus flavus = test: Antifungal activity against Aspergillus flavus after 24 hrs by two-fold serial dilution assay; assay type: functional; conditions: Aspergillus flavus, 24 h; read-out: MIC; summary of the method: as §1
Pichia norvegensis = test: Antifungal activity against Candida mycoderma after 24 hrs by two-fold serial dilution assay; assay type: functional; conditions: Pichia norvegensis, 24 h; read-out: MIC; summary of the method: as §1
Micrococcus luteus = test: Antibacterial activity against Micrococcus luteus ATCC 4698 after 24 hrs by two-fold serial dilution assay; assay type: functional, NCTC 2665; conditions: Micrococcus luteus, NCTC 2665, 24 h; read-out: MIC; summary of the method: as §1
Candida albicans = test: Antifungal activity against Candida albicans ATCC 76615 after 24 hrs by two-fold serial dilution assay; assay type: functional; conditions: Candida albicans, ATCC 76615, 24 h; read-out: MIC; summary of the method: as §1
Escherichia coli [3] = test: Antibacterial activity against Escherichia coli DH52 after 24 hrs by two-fold serial dilution assay; assay type: functional; conditions: Escherichia coli, DH52, 24 h; read-out: MIC; summary of the method: as §1
Salmonella typhi = test: Antibacterial activity against Bacillus typhi after 24 hrs by two-fold serial dilution assay; assay type: functional, Salmonella enterica subsp. enterica serovar Typhi; conditions: Salmonella enterica, 24 h; read-out: MIC
Saccharomyces cerevisiae = test: Antifungal activity against Saccharomyces cerevisiae after 24 hrs by two-fold serial dilution assay; assay type: functional; conditions: Saccharomyces cerevisiae, 24 h; read-out: MIC; summary of the method: as §1
Staphylococcus aureus [4] = test: Antibacterial activity against Staphylococcus aureus ATCC 25923 after 24 hrs by two-fold serial dilution assay; assay type: functional; conditions: Staphylococcus aureus, ATCC 25923, 24 h; read-out: MIC; summary of the method: as §1

Structure (SMILES)	MIC (Proteus vulgaris) [µM]	MIC (Shigella dysenteriae) [µM]	MIC (Staphylococcus aureus [1]) [µM]	MIC (Cyberlindnera jadinii) [µM]	MIC (Pseudomonas aeruginosa) [µM]	MIC (Bacillus subtilis) [µM]	MIC (Escherichia coli [2]) [µM]	MIC (Aspergillus flavus) [µM]	MIC (Pichia norvegensis) [µM]	MIC (Micrococcus luteus) [µM]	MIC (Candida albicans) [µM]	MIC (Escherichia coli [3]) [µM]	MIC (Salmonella typhi) [µM]	MIC (Saccharomyces cerevisiae) [µM]	MIC (Staphylococcus aureus [4]) [µM]
CCCn1c(-c2cc(OC)c(O)c3c2CC2c4cc5c(cc4CCN2C3)OCO5)nc2ccccc21 (stereo not given)	22.1 (≈ 10.7 µg/mL)	265 (≈ 128 µg/mL)	55.2 (≈ 26.7 µg/mL)	27.6 (≈ 13.3 µg/mL)	66.2 (≈ 32 µg/mL)	110 (≈ 53.3 µg/mL)	110 (≈ 53.3 µg/mL)	66.2 (≈ 32 µg/mL)	13.8 (≈ 6.67 µg/mL)	110 (≈ 53.3 µg/mL)	22.1 (≈ 10.7 µg/mL)	110 (≈ 53.3 µg/mL)	27.6 (≈ 13.3 µg/mL)	132 (≈ 64 µg/mL)	44.1 (≈ 21.3 µg/mL)
CCn1cc(C(=O)O)c(=O)c2cc(F)c(N3CCNCC3)cc21 [NORFLOXACIN]	12.5 (≈ 3.99 µg/mL)	5.3 (≈ 1.69 µg/mL)	25.1 (≈ 8.02 µg/mL)	–	41.8 (≈ 13.3 µg/mL)	3.1 (≈ 0.99 µg/mL)	50.1 (≈ 16 µg/mL)	–	–	4.2 (≈ 1.34 µg/mL)	–	50.1 (≈ 16 µg/mL)	10.4 (≈ 3.32 µg/mL)	–	1.1 (≈ 0.351 µg/mL)
CCCCCCCCn1c(-c2cc(OC)c(O)c3c2CC2c4cc5c(cc4CCN2C3)OCO5)nc2ccccc21 (stereo not given)	9.6 (≈ 5.32 µg/mL)	77.1 (≈ 42.7 µg/mL)	231 (≈ 128 µg/mL)	24.1 (≈ 13.3 µg/mL)	38.5 (≈ 21.3 µg/mL)	57.8 (≈ 32 µg/mL)	116 (≈ 64 µg/mL)	28.9 (≈ 16 µg/mL)	4.8 (≈ 2.66 µg/mL)	48.2 (≈ 26.7 µg/mL)	28.9 (≈ 16 µg/mL)	24.1 (≈ 13.3 µg/mL)	24.1 (≈ 13.3 µg/mL)	96.3 (≈ 53.3 µg/mL)	14.4 (≈ 7.97 µg/mL)
CCn1c(-c2cc(OC)c(O)c3c2CC2c4cc5c(cc4CCN2C3)OCO5)nc2ccccc21 (stereo not given)	56.8 (≈ 26.7 µg/mL)	136 (≈ 64 µg/mL)	14.2 (≈ 6.67 µg/mL)	34.1 (≈ 16 µg/mL)	68.2 (≈ 32 µg/mL)	34.1 (≈ 16 µg/mL)	28.4 (≈ 13.3 µg/mL)	56.8 (≈ 26.7 µg/mL)	56.8 (≈ 26.7 µg/mL)	28.4 (≈ 13.3 µg/mL)	17 (≈ 7.98 µg/mL)	136 (≈ 64 µg/mL)	14.2 (≈ 6.67 µg/mL)	22.7 (≈ 10.7 µg/mL)	28.4 (≈ 13.3 µg/mL)
CCCCCCCCCCCCn1c(-c2cc(OC)c(O)c3c2CC2c4cc5c(cc4CCN2C3)OCO5)nc2ccccc21 (stereo not given)	5.5 (≈ 3.35 µg/mL)	175 (≈ 107 µg/mL)	175 (≈ 107 µg/mL)	17.5 (≈ 10.7 µg/mL)	17.5 (≈ 10.7 µg/mL)	35 (≈ 21.3 µg/mL)	26.2 (≈ 16 µg/mL)	43.8 (≈ 26.7 µg/mL)	3.3 (≈ 2.01 µg/mL)	105 (≈ 64 µg/mL)	5.5 (≈ 3.35 µg/mL)	87.5 (≈ 53.4 µg/mL)	8.7 (≈ 5.31 µg/mL)	70 (≈ 42.7 µg/mL)	26.2 (≈ 16 µg/mL)
